Converted amounts (≈) assume the structure as drawn.
How the values were obtained:
Candida albicans [1] = assay: Ratio of the in vitro minimal inhibitory to that of bifonazole against Candida albicans (MIC(compound)/MIC(bifonazole)); format: functional
In short: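 Broth microdilution per NCCLS M27-A2 against 12 Candida albicans strains (AIDS oropharyngeal, HIV vulvovaginitis isolates, ATCC 24433 and 20891, lab strains 3153 and CA2). Inoculum ~10^4 cells/mL in RPMI 1640, pH 7.0; DMSO stocks 6.4 mg/mL, twofold dilutions 0.016–64 μg/mL; read at 24 h, 28 °C, no visible growth. Mean MIC over strains converted to μmol/mL, divided by bifonazole MIC.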

Candida albicans [2] = assay: In vitro minimal inhibitory concentration against Candida albicans with percentage of resistant strains %R = 16.6 (MIC > 64 ug/mL) at a range of 0.5-4 ug/mL; format: functional
Candida albicans [3] = assay: In vitro concentration causing 90% inhibition of Candida albicans with percentage of resistant strains %R = 16.6 (MIC > 64 ug/mL) at a range of 0.5-4 ug/mL; format: functional
Candida albicans [4] = assay: In vitro concentration causing 50% inhibition of Candida albicans with percentage of resistant strains %R = 16.6 (MIC > 64 ug/mL) at a range of 0.5-4 ug/mL; format: functional
Candida albicans [5] = assay: In vitro concentration causing 90% inhibition of Candida albicans with percentage of resistant strains %R = 33.3 (MIC > 64 ug/mL) at a range of 0.25-32 ug/mL
Candida albicans [6] = assay: In vitro minimal inhibitory concentration against Candida albicans with percentage of resistant strains %R = 33.3 (MIC > 64 ug/mL) at a range of 0.25-32 ug/mL
Candida albicans [7] = assay: In vitro concentration causing 50% inhibition of Candida albicans with percentage of resistant strains %R = 33.3 (MIC > 64 ug/mL) at a range of 0.25-32 ug/mL
Candida albicans [8] = assay: In vitro minimal inhibitory concentration against Candida albicans with percentage of resistant strains %R = 33.33 (MIC > 64 ug/mL) at a range of 0.125-2 ug/mL; format: functional
Candida albicans [9] = assay: In vitro concentration causing 90% inhibition of Candida albicans with percentage of resistant strains %R = 33.33 (MIC > 64 ug/mL) at a range of 0.125-2 ug/mL; format: functional
Candida albicans [10] = assay: In vitro concentration causing 50% inhibition of Candida albicans with percentage of resistant strains %R = 33.33 (MIC > 64 ug/mL) at a range of 0.125-2 ug/mL; format: functional
Candida albicans [11] = assay: In vitro minimal inhibitory concentration against Candida albicans with percentage of resistant strains %R = 33.3 (MIC > 64 ug/mL) at a range of 0.065-4 ug/mL; format: functional
Candida albicans [12] = assay: In vitro concentration causing 50% inhibition of Candida albicans with percentage of resistant strains %R = 33.3 (MIC > 64 ug/mL) at a range of 0.065-4 ug/mL; format: functional
Candida albicans [13] = assay: In vitro concentration causing 90% inhibition of Candida albicans with percentage of resistant strains %R = 33.3 (MIC > 64 ug/mL) at a range of 0.065-4 ug/mL; format: functional
Candida albicans [14] = assay: In vitro minimal inhibitory concentration against Candida albicans with percentage of resistant strains %R = 0 (MIC > 64 ug/mL) at a range of 0.062-0.5 ug/mL; format: functional
Candida albicans [15] = assay: In vitro concentration causing 50% inhibition of Candida albicans with percentage of resistant strains %R = 0 (MIC > 64 ug/mL) at a range of 0.062-0.5 ug/mL; format: functional
Candida albicans [16] = assay: In vitro concentration causing 90% inhibition of Candida albicans with percentage of resistant strains %R = 0 (MIC > 64 ug/mL) at a range of 0.062-0.5 ug/mL; format: functional
Candida albicans [17] = assay: In vitro concentration causing 90% inhibition of Candida albicans with percentage of resistant strains %R = 41.6 (MIC > 64 ug/mL) at a range of 0.062-0.125 ug/mL; format: functional
Candida albicans [18] = assay: In vitro minimal inhibitory concentration against Candida albicans with percentage of resistant strains %R = 41.6 (MIC > 64 ug/mL) at a range of 0.062-0.125 ug/mL; format: functional
Candida albicans [19] = assay: In vitro concentration causing 50% inhibition of Candida albicans with percentage of resistant strains %R = 41.6 (MIC > 64 ug/mL) at a range of 0.062-0.125 ug/mL; format: functional
Candida albicans [20] = assay: In vitro minimal inhibitory concentration against Candida albicans with percentage of resistant strains %R = 0 (MIC > 64 ug/mL) at a range of 0.016-0.5 ug/mL; format: functional
Candida albicans [21] = assay: In vitro concentration causing 50% inhibition of Candida albicans with percentage of resistant strains %R = 0 (MIC > 64 ug/mL) at a range of 0.016-0.5 ug/mL; format: functional
Candida albicans [22] = assay: In vitro concentration causing 90% inhibition of Candida albicans with percentage of resistant strains %R = 0 (MIC > 64 ug/mL) at a range of 0.016-0.5 ug/mL; format: functional
Candida albicans [23] = assay: In vitro minimal inhibitory concentration against Candida albicans with percentage of resistant strains %R = 50 (MIC > 64 ug/mL) at a range of 2-16 ug/mL; format: functional
Candida albicans [24] = assay: In vitro concentration causing 90% inhibition of Candida albicans with percentage of resistant strains %R = 50 (MIC > 64 ug/mL) at a range of 2-16 ug/mL; format: functional
Candida albicans [25] = assay: In vitro concentration causing 50% inhibition of Candida albicans with percentage of resistant strains %R = 50 (MIC > 64 ug/mL) at a range of 2-16 ug/mL; format: functional

SMILES | Ratio (Candida albicans [1]) | other results
COc1ccc(C(Cc2ccc([N+](=O)[O-])cc2)n2ccnc2)cc1 (stereo not drawn) | 17 | 
COC(=O)/C=C/n1cc(-c2ccc(Cl)cc2)c(C(c2ccccc2)n2ccnc2)c1 (stereo not drawn) | 0.34 | MIC (Candida albicans [2]): 1.62 µg/mL (≈ 3.88 µM); MIC90 (Candida albicans [3]): 4 µg/mL (≈ 9.57 µM); MIC50 (Candida albicans [4]): 2 µg/mL (≈ 4.79 µM)
COc1ccc(C(Cc2cccc(Cl)c2)n2ccnc2)cc1 (stereo not drawn) | 44 | 
CCn1cc(-c2ccc(Cl)cc2)c(C(c2ccccc2)n2ccnc2)c1 (stereo not drawn) | 0.11 | MIC90 (Candida albicans [5]): 8 µg/mL (≈ 22.1 µM); MIC (Candida albicans [6]): 5.59 µg/mL (≈ 15.4 µM); MIC50 (Candida albicans [7]): 1 µg/mL (≈ 2.76 µM)
Cc1ccc(C(c2ccn(-c3ccc(Cl)cc3)c2)n2ccnc2)cc1 (stereo not drawn) | 1.1 | 
c1ccc(-c2c[nH]cc2C(c2ccc3ccccc3c2)n2ccnc2)cc1 (stereo not drawn) | 3.8 | 
C=CCn1cc(-c2ccc(Cl)cc2)c(C(c2ccc(Cl)cc2Cl)n2ccnc2)c1 (stereo not drawn) | 0.15 | MIC (Candida albicans [8]): 0.73 µg/mL (≈ 1.65 µM); MIC90 (Candida albicans [9]): 2 µg/mL (≈ 4.52 µM); MIC50 (Candida albicans [10]): 0.5 µg/mL (≈ 1.13 µM)
Cn1cc(-c2ccccc2)c(C(c2ccc3ccccc3c2)n2ccnc2)c1 (stereo not drawn) | 63 | 
Clc1ccc(-c2c[nH]cc2C(c2ccccc2)n2ccnc2)cc1 (stereo not drawn) | 0.66 | MIC (Candida albicans [11]): 2.5 µg/mL (≈ 7.49 µM); MIC50 (Candida albicans [12]): 0.125 µg/mL (≈ 0.374 µM); MIC90 (Candida albicans [13]): 4 µg/mL (≈ 12 µM)
CC(Cc1ccc(Cl)cc1Cl)n1ccnc1.COc1ccccc1 (stereo not drawn) | 1 | 
Clc1ccc(C(c2c[nH]cc2-c2ccc(-c3ccccc3)cc2)n2ccnc2)c(Cl)c1 (stereo not drawn) | 4.3 | 
Fc1ccc(C(c2ccn(-c3ccc(Cl)cc3)c2)n2ccnc2)cc1 (stereo not drawn) | 2.8 | 
Fc1ccc(C(c2ccn(-c3ccc(F)cc3)c2)n2ccnc2)cc1 (stereo not drawn) | 1.4 | 
COc1ccc(C(Cc2ccccc2F)n2ccnc2)cc1 (stereo not drawn) | 49 | 
CC(C)=CCn1cc(-c2ccc(Cl)cc2)c(C(c2ccccc2)n2ccnc2)c1 (stereo not drawn) | 0.043 | MIC (Candida albicans [14]): 0.194 µg/mL (≈ 0.483 µM); MIC50 (Candida albicans [15]): 0.065 µg/mL (≈ 0.162 µM); MIC90 (Candida albicans [16]): 0.5 µg/mL (≈ 1.24 µM)
COc1ccc(C(Cc2cccc(-n3cccc3)c2)n2ccnc2)cc1 (stereo not drawn) | 45 | 
Cn1cc(-c2ccc(Cl)cc2)c(C(c2ccccc2)n2ccnc2)c1 (stereo not drawn) | 0.025 | MIC90 (Candida albicans [17]): 0.125 µg/mL (≈ 0.359 µM); MIC (Candida albicans [18]): 0.097 µg/mL (≈ 0.279 µM); MIC50 (Candida albicans [19]): 0.062 µg/mL (≈ 0.178 µM)
Fc1ccc(-n2ccc(C(c3ccc(Cl)cc3)n3ccnc3)c2)cc1 (stereo not drawn) | 2.7 | 
Clc1ccc(-c2cn(CC3CC3)cc2C(c2ccccc2)n2ccnc2)cc1 (stereo not drawn) | 0.025 | MIC (Candida albicans [20]): 0.111 µg/mL (≈ 0.286 µM); MIC50 (Candida albicans [21]): 0.016 µg/mL (≈ 0.0412 µM); MIC90 (Candida albicans [22]): 0.125 µg/mL (≈ 0.322 µM)
C=Cn1cc(-c2ccc(Cl)cc2)c(C(c2ccccc2)n2ccnc2)c1 (stereo not drawn) | 0.031 | MIC (Candida albicans [20]): 0.125 µg/mL (≈ 0.347 µM); MIC50 (Candida albicans [21]): 0.032 µg/mL (≈ 0.0889 µM); MIC90 (Candida albicans [22]): 0.25 µg/mL (≈ 0.695 µM)
Clc1ccc(-n2ccc(C(c3ccccc3)n3ccnc3)c2)cc1 (stereo not drawn) | 0.7 | 
Oc1ccc(-c2c[nH]cc2C(c2ccc(Cl)cc2Cl)n2ccnc2)cc1 (stereo not drawn) | 26 | 
COc1ccc(C(Cc2ccccc2Cl)n2ccnc2)cc1 (stereo not drawn) | 63 | 
Cc1ccc(C(c2ccn(-c3ccc(F)cc3)c2)n2ccnc2)cc1 (stereo not drawn) | 3.1 | 

SMILES | Ratio (Candida albicans [1]) | other results
Clc1ccc(-c2cn(-c3ccccc3)cc2C(c2ccccc2)n2ccnc2)cc1 (stereo not drawn) | 1.5 | MIC (Candida albicans [23]): 7 µg/mL (≈ 17.1 µM); MIC90 (Candida albicans [24]): 16 µg/mL (≈ 39 µM); MIC50 (Candida albicans [25]): 4 µg/mL (≈ 9.76 µM)
CCCn1cc(-c2ccc(Cl)cc2)c(C(c2ccccc2)n2ccnc2)c1 (stereo not drawn) | 0.023 | MIC (Candida albicans [20]): 0.096 µg/mL (≈ 0.255 µM); MIC50 (Candida albicans [21]): 0.016 µg/mL (≈ 0.0426 µM); MIC90 (Candida albicans [22]): 0.032 µg/mL (≈ 0.0851 µM)
c1ccc(C(c2ccc(-n3cccc3)cc2)n2ccnc2)cc1 (stereo not drawn) | 6.8 | 
c1ccc(C(c2ccn(-c3ccccc3)c2)n2ccnc2)cc1 (stereo not drawn) | 2.3 | 
COc1ccc(C(Cc2ccc(F)cc2)n2ccnc2)cc1 (stereo not drawn) | 23 | 
Nc1ccc(-c2c[nH]cc2C(c2ccc(Cl)cc2Cl)n2ccnc2)cc1 (stereo not drawn) | 28 | 
COc1ccc(C(Cc2ccccc2-n2cccc2)n2ccnc2)cc1 (stereo not drawn) | 7.8 | 
Fc1ccc(-n2ccc(C(c3ccccc3)n3ccnc3)c2)cc1 (stereo not drawn) | 4.1 | 
CSc1ccc(-c2c[nH]cc2C(c2ccc(Cl)cc2Cl)n2ccnc2)cc1 (stereo not drawn) | 2.8 | 
CC(Cc1ccc(N)cc1)n1ccnc1.COc1ccccc1 (stereo not drawn) | 1.4 | 
c1ccc(-c2c[nH]cc2C(c2cccc3ccccc23)n2ccnc2)cc1 (stereo not drawn) | 1.7 | 
Cn1cc(-c2ccccc2)c(C(c2cccc3ccccc23)n2ccnc2)c1 (stereo not drawn) | 6 | 
COc1ccc(C(Cc2ccccc2[N+](=O)[O-])n2ccnc2)cc1 (stereo not drawn) | 97 | 
Cc1ccc(C(c2ccn(-c3ccccc3)c2)n2ccnc2)cc1 (stereo not drawn) | 1.2 | 
COc1ccc(C(Cc2cccc(F)c2)n2ccnc2)cc1 (stereo not drawn) | 51 | 
Clc1ccc(C(c2ccn(-c3ccc(Cl)cc3)c2)n2ccnc2)cc1 (stereo not drawn) | 7.3 | 
Fc1ccc(C(c2ccn(-c3ccccc3)c2)n2ccnc2)cc1 (stereo not drawn) | 1.8 | 
CCn1cc(-c2ccc(Cl)c(Cl)c2)c(C(c2ccc(C)cc2)n2ccnc2)c1 (stereo not drawn) | 0.47 | MIC (Candida albicans [8]): 2.18 µg/mL (≈ 5.31 µM); MIC90 (Candida albicans [9]): 2 µg/mL (≈ 4.87 µM); MIC50 (Candida albicans [10]): 2 µg/mL (≈ 4.87 µM)
C=CCn1cc(-c2ccc(Cl)cc2)c(C(c2ccccc2)n2ccnc2)c1 (stereo not drawn) | 0.019 | MIC (Candida albicans [20]): 0.082 µg/mL (≈ 0.219 µM); MIC50 (Candida albicans [21]): 0.016 µg/mL (≈ 0.0428 µM); MIC90 (Candida albicans [22]): 0.25 µg/mL (≈ 0.669 µM)
N#Cc1ccc(-c2c[nH]cc2C(c2ccc(Cl)cc2Cl)n2ccnc2)cc1 (stereo not drawn) | 4.3 | 
Clc1ccc(C(c2c[nH]cc2-c2ccc(-n3cccc3)cc2)n2ccnc2)c(Cl)c1 (stereo not drawn) | 1.3 | 
FC(F)(F)c1ccc(-c2c[nH]cc2C(c2ccc(Cl)cc2Cl)n2ccnc2)cc1 (stereo not drawn) | 2.2 | 
O=[N+]([O-])c1ccc(-c2c[nH]cc2C(c2ccc(Cl)cc2Cl)n2ccnc2)cc1 (stereo not drawn) | 4.5 | 

From ChEMBL document CHEMBL1141140, “Antifungal agents. 11. N-substituted derivatives of 1-[(aryl)(4-aryl-1H-pyrrol-3-yl)methyl]-1H-imidazole: synthesis, anti-Candida activity, and QSAR studies” (2005)
